The record followed here is ChEMBL document CHEMBL1275352, “Selection of evodiamine as a novel topoisomerase I inhibitor by structure-based virtual screening and hit optimization of evodiamine derivatives as antitumor agents” (J Med Chem, 2010).

One experiment relates to LoVo. As to the kind of experiment: Cytotoxicity against human LoVo cells after 3 days by MTT assay. The note with it: for pIC50: Homo sapiens, LoVo, 72 h, read-out: IC50; for IC50: lovo. In kind it is functional, cell-based. (Tetrazolium dyes change colour on reduction, which living cells bring about.)
The next experiment has as its system MDA-MB-435. Description: Cytotoxicity against human MDA-MB-435 cells after 3 days by MTT assay. Type of experiment: functional, cell-based. Particulars: for IC50: mda-mb-435; for pIC50: Homo sapiens, MDA-MB-435, 72 h, read-out: IC50.
Another experiment has as its system A549. Description: Cytotoxicity against human A549 cells after 3 days by MTT assay. Type of experiment: functional, cell-based. Particulars: for IC50: a549; for pIC50: Homo sapiens, A549, 72 h, read-out: IC50.
Experiment [1] concerns the target T1, DNA topoisomerase 1 (Homo sapiens) (UniProt P11387).
T1 sequence (whole entry): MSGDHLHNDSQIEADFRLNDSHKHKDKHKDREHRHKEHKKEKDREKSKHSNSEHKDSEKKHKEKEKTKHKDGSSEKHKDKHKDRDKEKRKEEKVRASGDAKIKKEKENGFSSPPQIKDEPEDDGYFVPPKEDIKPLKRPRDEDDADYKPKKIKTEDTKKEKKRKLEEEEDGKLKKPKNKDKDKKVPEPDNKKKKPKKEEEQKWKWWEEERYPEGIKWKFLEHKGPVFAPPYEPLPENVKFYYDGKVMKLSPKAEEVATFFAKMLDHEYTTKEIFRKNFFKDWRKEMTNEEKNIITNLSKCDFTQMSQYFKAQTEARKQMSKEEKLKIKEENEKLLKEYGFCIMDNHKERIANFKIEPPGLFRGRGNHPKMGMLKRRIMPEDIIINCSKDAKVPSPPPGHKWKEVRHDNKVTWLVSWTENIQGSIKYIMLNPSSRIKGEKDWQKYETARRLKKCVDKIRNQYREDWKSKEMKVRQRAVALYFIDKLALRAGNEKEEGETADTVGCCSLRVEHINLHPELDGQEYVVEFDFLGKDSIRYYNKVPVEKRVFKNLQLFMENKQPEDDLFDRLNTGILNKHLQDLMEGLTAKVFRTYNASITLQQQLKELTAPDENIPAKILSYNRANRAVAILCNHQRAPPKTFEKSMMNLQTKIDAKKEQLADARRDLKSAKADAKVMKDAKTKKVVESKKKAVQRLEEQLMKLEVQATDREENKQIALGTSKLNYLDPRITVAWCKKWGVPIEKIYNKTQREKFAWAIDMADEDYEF
Description: Inhibition of DNA topoisomerase 1-mediated supercoiled Escherichia coli pBR322 DNA relaxation at 100 uM by UV transilluminator analysis. The note with it: 500 uM; in the assay text read “500 uM” for “100 uM”. In a few lines:
(§1)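 Purified topoisomerase I was incubated with supercoiled DNA, and inhibition of relaxation by the enzyme was scored. Compounds were tested at concentrations ranging from 1 to 500 μM; an initial screen was run at 500 μM and active compounds were retested at lower concentrations.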

Experiment [2] addresses T1, DNA topoisomerase 1 (Homo sapiens). Description: Inhibition of DNA topoisomerase 1-mediated supercoiled Escherichia coli pBR322 DNA relaxation at 10 uM by UV transilluminator analysis. In a few lines:
as §1

Experiment [3] has the same target. As to the kind of experiment: Inhibition of DNA topoisomerase 1-mediated supercoiled Escherichia coli pBR322 DNA relaxation by UV transilluminator analysis. In a few lines: as §1
For experiment [4] the target is unchanged. Description: Inhibition of DNA topoisomerase 1-mediated supercoiled Escherichia coli pBR322 DNA relaxation at 1 to 50 uM by UV transilluminator analysis. A digest of the protocol:
as §1

The test system of a further experiment is HCT-116. Description: Cytotoxicity against human HCT116 cells after 3 days by MTT assay. In kind it is functional, cell-based. Particulars: HCT-116, 72 h.

pIC50: −log10 of the molar value. Calls of active or inactive are those of the source. The calls are words filed in the database; no cut-off is given here.

For orientation: pIC50 means −log10 of the IC50, conventionally taken in molar units. Turning to `Cc1ccc(-c2csc3nc4c5ccccc5c(Cl)nn4c(=O)c23)cc1C`, in the experiment with LoVo, the pIC50 is 3.72. For the same compound, the IC50 entry in the experiment on MDA-MB-435 and with A549 was “Not Active” throughout. Also, the inhibition result in experiment [1] was “Active”.

For `Nc1ccccc1Sc1ccc2c(=O)n3c4ccccc4nc3c3cccc1c23`, the IC50 result with LoVo, in the experiment on MDA-MB-435 and in the experiment on A549 was “Not Active” each time. In addition, in experiment [1], the inhibition entry is “Active”.

For the compound `CCCOc1ccc(-c2nc3s/c(=C4\C(=O)N(CC(=O)O)c5ccccc54)c(=O)n3n2)cc1`, the IC50 result in the experiment on LoVo, in the experiment with MDA-MB-435 and in the experiment with A549 was “Not Active” throughout. For the same compound, the inhibition result in experiment [2] and in experiment [1] was “Active” each time. The inhibition result in experiment [3] is “Dose-dependent effect”.

In the case of `CCCNC(=O)Cn1c2ccccc2[n+]2nc3c(cc12)-c1cccc2cccc-3c12`, the inhibition result in experiment [4] and in experiment [1] was “Active” each time. Also, the pIC50 was 4.59 in the experiment with LoVo, 4.11 in the experiment with MDA-MB-435 and 4.43 in the experiment with A549.

In the case of `CN1c2ccccc2C(=O)N2CCc3c(n(C(=O)c4ccc(Cl)cc4)c4ccccc34)C21` (centres undefined), the pIC50 in the experiment with MDA-MB-435 is 7.31; in the experiment with HCT-116, 5.59; with A549, 6.07. Moreover, the inhibition entry in experiment [1] was “Active”.

Take `Cc1cc2nc3s/c(=C4\C(=O)N(CC(=O)O)c5ccccc54)c(=O)n3c2cc1C`: the inhibition entry in experiment [4] and in experiment [1] was “Active” throughout. The pIC50 in the experiment with LoVo is 3.62; with MDA-MB-435, 3.77. Moreover, the IC50 entry with A549 is listed as “Not Active”.

For `Cc1ccc(S(=O)(=O)c2cc3c(c4nsnc24)C(=O)c2ccccc2C3=O)cc1`, the pIC50 with LoVo was 4.37; in the experiment on MDA-MB-435 it was 4.60; with A549, 6.30. Moreover, the inhibition result in experiment [2] and in experiment [1] was “Active” throughout. Moreover, the inhibition result in experiment [3] was “Dose-dependent effect”.
